How the values were obtained:
[1] = test system: Human immunodeficiency virus 1; assay: Antiviral activity against HIV-1 3B infected in human MT4 cells assessed as protection against virus-induced cytopathic effect after 4 days by MTT assay; assay type: functional, organism-based; conditions: Human immunodeficiency virus 1, 3B, MT4, 96 h
In short: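 MT-4 cells (1 × 10^4/well in RPMI) with or without serial compound dilutions, infected with HIV-1 at 100 CCID50 (m.o.i. 0.01). After 4 days at 37 °C, protection from cytopathogenicity read by MTT. EC50 by linear regression versus untreated controls; mean of three independent determinations.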

[2] = test system: Human alphaherpesvirus 1; assay: Antiviral activity against HSV-1 KOS ATCC VR- 1493 infected in african green monkey Vero-76 cells after 3 days by plaque reduction assay; assay type: functional, organism-based; conditions: Human alphaherpesvirus 1, KOS ATCC VR1493, Vero 76, 72 h
[3] = test system: Bovine viral diarrhea virus 1; assay: Antiviral activity against BVDV NADL ATCC VR-534 infected in MDBK cells assessed as protection against virus-induced cytopathic effect after 3 or 4 days by MTT assay; assay type: functional, organism-based; conditions: Bovine viral diarrhea virus isolates and strains, NADL ATCC VR-534, MDBK
In short: (§1)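 BHK-21 (YFV, Reo-1) or MDBK (BVDV) cells seeded at 5 × 10^4 or 3 × 10^4 cells/well and grown overnight to confluence. Monolayers infected at m.o.i. 0.01 in maintenance medium (MEM-Earle, 0.5% inactivated FBS). Serial compound dilutions added 2 h after infection; 37 °C for 3-4 days. Viability read by MTT. EC50 by linear regression versus untreated controls; mean of three determinations.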

[4] = test system: Vaccinia virus; assay: Antiviral activity against VV Elstree ATCC VR-1549 infected in african green monkey Vero-76 cells after 3 days by plaque reduction assay; assay type: functional, organism-based; conditions: Orthopoxvirus vaccinia, Elstree ATCC VR-1549, Vero 76, 72 h
[5] = test system: Vesicular stomatitis virus; assay: Antiviral activity against VSV Indiana ATCC VR-158 infected in african green monkey Vero-76 cells after 2 days by plaque reduction assay; assay type: functional, organism-based; conditions: Indiana ATCC VR-158, Vero 76, 48 h
[6] = Cytotoxicity against african green monkey Vero 76 cells assessed as reduction in cell viability after 48 to 96 hrs by MTT assay; assay type: cell-based; conditions: chlorocebus sabaeus
In short: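 Vero-76 cells plated at 4 × 10^5 cells/mL in D-MEM with L-glutamine, kanamycin and 10% FBS. Incubated with serial dilutions of test compounds at 37 °C, 5% CO2 for 48-96 h. Viability by MTT. CC50 by linear regression relative to untreated cells. Mean of three independent runs.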

[7] = test system: Coxsackievirus B5; assay: Antiviral activity against CVB-5 virus Faulkner ATCC VR-185 infected in african green monkey Vero-76 cells after 3 days by plaque reduction assay; assay type: functional, organism-based; conditions: Enterovirus B, Faulkner ATCC VR-185, Vero 76, 72 h
[8] = Cytotoxicity against human MT4 cells assessed as reduction in cell proliferation after 96 hrs by MTT assay; assay type: cell-based
In short: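 MT-4 cells in exponential growth seeded at 1 × 10^5 cells/mL in RPMI-1640 with 10% FBS and penicillin/streptomycin. Cultured with serial compound dilutions at 37 °C, 5% CO2. MTT viability after 96 h. CC50 by linear regression against untreated controls. Mean of three independent determinations.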

[9] = Cytotoxicity against MDBK cells assessed as reduction in cell viability after 72 hrs by MTT assay; assay type: cell-based, Bos taurus; conditions: cattle
In short: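 MDBK cells seeded at 6 × 10^5 cells/mL in MEM-E with L-glutamine, 1 mM sodium pyruvate, kanamycin and 10% horse serum. Mock-infected cultures held with serial compound dilutions at 37 °C, 5% CO2. MTT viability read after 72 h. 50% cytotoxic concentration from linear regression as % of untreated controls. Three independent determinations.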

[10] = test system: Mammalian orthoreovirus 1; assay: Antiviral activity against Reovirus 1 ATCC VR- 214 infected in BHK21 cells assessed as protection against virus-induced cytopathic effect after 3 or 4 days by MTT assay; assay type: functional, cell-based; conditions: Mammalian orthoreovirus 1, ATCC VR- 214, BHK-21; in short: as §1
[11] = test system: Respiratory syncytial virus; assay: Antiviral activity against RSVA2 ATCC VR-1540 infected in african green monkey Vero-76 cells after 5 days by plaque reduction assay; assay type: functional, organism-based; conditions: human respiratory syncytial virus, A2 ATCC VR-1540, Vero 76, 120 h
[12] = test system: Human poliovirus 1 strain Sabin; assay: Antiviral activity against Human poliovirus 1 strain Sabin 1 virus infected in african green monkey Vero-76 cells after 2 days by plaque reduction assay; assay type: functional, organism-based; conditions: Enterovirus C, 1, Vero 76, 48 h
[13] = Cytotoxicity against BHK21 cells assessed as reduction in cell viability after 72 hrs by MTT assay; assay type: cell-based, Mesocricetus auratus, BHK-21; conditions: hamster
In short: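 BHK cells seeded at 1 × 10^6 cells/mL in MEM-E with L-glutamine, 1 mM sodium pyruvate, kanamycin and 10% FBS. Mock-infected cells exposed to serial dilutions of compound at 37 °C, 5% CO2, run in parallel with the antiviral assays. Viability by MTT at 72 h. CC50 by linear regression vs untreated controls. Mean of three independent determinations.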

[14] = test system: Yellow fever virus; assay: Antiviral activity against YFV 17-D vaccine (Stamaril Pasteur J07B01) infected in BHK21 cells assessed as protection against virus-induced cytopathic effect after 3 or 4 days by MTT assay; assay type: functional, organism-based; conditions: BHK-21; in short: as §1

Row | SMILES | EC50 [1] | EC50 [2] | EC50 [3] | EC50 [4] | EC50 [5] | CC50 [6] | EC50 [7] | CC50 at 96 h [8] | CC50 at 72 h [9] | EC50 [10] | EC50 [11] | EC50 [12] | CC50 at 72 h [13] | EC50 [14]
1 | O=c1c(-c2ccccc2)nc2c(Cl)c3ncccc3cc2n1Cc1ccccc1 | > 88 µM | > 100 µM | 46 µM | > 90 µM | > 90 µM | 90 µM | > 90 µM | 88 µM | > 100 µM | > 100 µM | > 90 µM | > 90 µM | > 100 µM | > 100 µM
2 | CC(C)c1nc2c(Cl)c3ncccc3cc2n(C)c1=O | > 100 µM | > 100 µM | > 100 µM | > 100 µM | > 100 µM | > 100 µM | > 100 µM | > 100 µM | > 100 µM | > 100 µM | > 100 µM | > 100 µM | > 100 µM | > 100 µM
3 | O=[N+]([O-])c1ccc(COc2nc3cc4cccnc4c(Cl)c3nc2-c2ccccc2)cc1 | > 100 µM | > 100 µM | > 100 µM | > 100 µM | > 100 µM | > 100 µM | > 100 µM | > 100 µM | > 100 µM | > 100 µM | > 100 µM | > 100 µM | > 100 µM | > 100 µM
4 | COc1nc2cc3cccnc3c(Cl)c2nc1C(C)C | > 100 µM | > 100 µM | > 100 µM | > 100 µM | > 100 µM | > 100 µM | > 100 µM | > 100 µM | > 100 µM | > 100 µM | > 100 µM | > 100 µM | > 100 µM | > 100 µM
5 | CCOc1nc2cc3cccnc3c(Cl)c2nc1-c1ccccc1 | > 100 µM | > 50 µM | 73 µM | > 50 µM | > 50 µM | 50 µM | > 50 µM | > 100 µM | > 100 µM | > 100 µM | > 50 µM | > 50 µM | > 100 µM | > 100 µM
6 | COc1nc2cc3cccnc3c(Cl)c2nc1-c1ccccc1 | > 100 µM | > 100 µM | 4 µM | > 100 µM | > 100 µM | > 100 µM | > 100 µM | > 100 µM | > 100 µM | 21 µM | 9 µM | 73 µM | > 100 µM | > 100 µM
7 | Cn1c(=O)c(-c2cccs2)nc2c(Cl)c3ncccc3cc21 | > 100 µM | > 100 µM | 2 µM | > 100 µM | > 100 µM | > 100 µM | > 100 µM | > 100 µM | > 100 µM | > 100 µM | > 100 µM | > 100 µM | > 100 µM | > 100 µM
8 | Cn1c(=O)c(Cc2ccccc2)nc2c(Cl)c3ncccc3cc21 | > 100 µM | > 100 µM | 10 µM | > 100 µM | > 100 µM | > 100 µM | > 100 µM | > 100 µM | > 100 µM | > 100 µM | > 100 µM | > 100 µM | > 100 µM | > 100 µM
9 | O=c1c(-c2ccccc2)nc2c(Cl)c3ncccc3cc2n1Cc1ccc([N+](=O)[O-])cc1 | > 100 µM | > 100 µM | > 100 µM | > 100 µM | > 100 µM | > 100 µM | > 100 µM | > 100 µM | > 100 µM | > 100 µM | > 100 µM | > 100 µM | > 100 µM | > 100 µM
10 | COc1nc2cc3cccnc3c(Cl)c2nc1Cc1ccccc1 | > 100 µM | > 100 µM | 6 µM | > 100 µM | > 100 µM | > 100 µM | > 100 µM | > 100 µM | > 100 µM | > 100 µM | > 100 µM | > 100 µM | > 100 µM | > 100 µM
11 | C[C@@]1(O)[C@H](O)[C@@H](CO)O[C@H]1n1ccc(N)nc1=O |  |  |  |  |  | 16 µM |  |  |  | > 100 µM |  |  |  | 
12 | C[C@@]1(O)[C@H](O)[C@@H](CO)O[C@H]1n1cnc2c(=O)[nH]c(N)nc21 [2'-B-METHYL-GUANOSINE] |  |  |  |  |  |  |  |  | > 100 µM | 1.9 µM |  |  | 1.1 µM | > 100 µM
13 | C#C[C@@]1(O)[C@H](O)[C@@H](CO)O[C@H]1n1ccc(N)nc1=O [2'-ETHYNYL-D-CYTIDINE] |  |  |  |  |  |  | > 100 µM |  |  |  | 23 µM | 27 µM |  | 
14 | O=c1cnn([C@@H]2O[C@H](CO)[C@@H](O)[C@H]2O)c(=O)[nH]1 [6-AZAURIDINE] |  |  |  |  | 1.2 µM |  | ≥ 12.5 µM |  |  |  |  |  |  | 
15 | Nc1nc2c(ncn2COCCO)c(=O)[nH]1 [ACYCLOVIR] |  |  |  |  |  |  | > 100 µM |  |  |  |  |  |  | 
16 | Nc1ccn(C[C@@H](CO)OCP(=O)(O)O)c(=O)n1 [CIDOFOVIR] |  |  |  | 19 µM |  |  | > 100 µM |  |  |  |  |  |  | 

From ChEMBL document CHEMBL3734708, “Synthesis, cytotoxicity and antiviral evaluation of new series of imidazo[4,5-g]quinoline and pyrido[2,3-g]quinoxalinone derivatives” (Eur J Med Chem, 2015)
